Assay outcomes: PubChem, Broad Institute
A selection: hits, their analogues and other compounds. The true share with any hit is near 5.8%.
IDH1 R132H inh = blocks human IDH1 R132H reductase activity | O75874 | diaphorase/resazurin fluorescence, 60 min | inhibition, % at 10 µM | 70,000 tested, 0.18% active; in the data active means inhibition above about 34%; inconclusive means no clear call, values can overlap the other calls; inactive means below about 11%;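 further: 0% = DMSO and 100% = no enzyme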
Pf Dd2 inh = blocks growth of Plasmodium falciparum Dd2 parasites. P. falciparum Dd2 growth, SYBR Green, 72 h; stronger effect = lower value. activity change, % at 10 µM. 94,000 tested, 2.3% active; in the data active means activity change below about -80%; inconclusive means no clear call, values can overlap the other calls
GASC1 inh = KDM4C (human) demethylase inhibition | Q9H3R0 | GST-KDM4C 2-372, H3K9me3 peptide, LANCE TR-FRET | inhibition, % at 12.5 µM | 96,000 tested, 0.15% active;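 active means mean replicate inhibition above about 25%, with at least 55% of replicates also reaching it, limit read from the data, passing the limit was not always enough; inconclusive means only one of those two conditions met; inactive means neither condition met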
Target sequence (Q9H3R0 2-372 limits assumed): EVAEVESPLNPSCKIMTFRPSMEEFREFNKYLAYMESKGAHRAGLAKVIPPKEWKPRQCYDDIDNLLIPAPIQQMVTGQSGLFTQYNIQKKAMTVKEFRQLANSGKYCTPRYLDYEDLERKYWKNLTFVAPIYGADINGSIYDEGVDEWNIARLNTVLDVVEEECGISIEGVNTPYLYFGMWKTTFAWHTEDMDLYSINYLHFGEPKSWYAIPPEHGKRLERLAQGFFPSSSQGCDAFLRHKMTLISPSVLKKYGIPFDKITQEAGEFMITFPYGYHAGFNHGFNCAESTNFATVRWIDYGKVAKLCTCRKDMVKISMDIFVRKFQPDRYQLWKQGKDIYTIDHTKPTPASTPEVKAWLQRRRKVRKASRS
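Material: N-terminal GST-fused human GASC-1 (KDM4C) fragment, residues 2-372. Input: 10 nM enzyme. Incubation: enzyme reaction 30 min, then detection 60 min, both room temperature. Doses: one test concentration per compound. Read-out basis: inhibition from TR-FRET ratio decrease. Detection: LANCE TR-FRET, excitation 340 nm, emissions 618 and 671 nm.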
T cruzi growth-1 = inhibitors of T. cruzi proliferation. T. cruzi beta-gal in NIH3T3, GalScreen luminescence, 90 h. inhibition, % at 8.34 µM. 77,000 tested, 5.9% active;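 active means mean inhibition above about 93%, with at least 55% of replicates each passing it, limit read from the data, passing the limit was not always enough; inconclusive means only one of those two conditions holds; inactive means neither condition holds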
T cruzi growth-2 = Trypanosoma cruzi proliferation inhibition | shares compounds with T cruzi growth-1 | T. cruzi beta-gal in NIH3T3, GalScreen luminescence, 90 h | inhibition, % at 8.35 µM | 5,600 tested, 72% active | AID 651739;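 active means mean replicate inhibition above about 95% and at least 55% of replicates individually reaching it, limit read from the data; inconclusive means only one of the two criteria is met; inactive means neither criterion is met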
T cruzi growth-3 = Trypanosoma cruzi proliferation inhibition | shares compounds with T cruzi growth-1 | T. cruzi beta-gal in NIH3T3, GalScreen luminescence, 90 h | inhibition, % at 2.09 µM | 5,600 tested, 21% active;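 active means mean inhibition above about 95%, with at least 55% of replicates also reaching it, limit read from the data; inconclusive means meets just one of the two conditions; inactive means meets neither condition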;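 further: plate controls were neutral control median for no effect and positive control median for full effect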
3T3 cytotox = kills mouse NIH/3T3 fibroblasts; NIH/3T3 viability, CellTiter-Glo ATP luminescence, 90 h; shares compounds with T cruzi growth-1; 5,600 tested, 14% active; AID 651742; cytotoxicity (signal decrease), % at 8.35 µM;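 active means mean signal decrease across replicates above about 35% based on untreated-well scatter, with enough replicates individually passing, limit read from the data; inconclusive means no rule stated though some were filed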;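 further: 0% = median of neutral control wells and 100% = median of positive control wells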
3T3 cytotox 2 = NIH/3T3 (mouse) viability loss | shares compounds with T cruzi growth-1 | NIH/3T3 viability, CellTiter-Glo ATP luminescence, 90 h | inhibition, % at 24.9 µM | 5,600 tested, 56% active;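 active means mean loss of cell viability signal at or above a set limit, and enough replicates individually reaching it; inconclusive means meets only the mean limit or only the replicate share; inactive means meets neither condition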;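 further: 0% = median of neutral control wells and 100% = median of positive control wells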
An asterisk follows results filed as active; ? = inconclusive; . = not tested or not shown.

SMILES	IDH1 R132H inh	Pf Dd2 inh	GASC1 inh	T cruzi growth-1	T cruzi growth-2	T cruzi growth-3	3T3 cytotox	3T3 cytotox 2
Cc1ccc(OCC(=O)Nc2ccc3oc(-c4ccc(F)cc4)nc3c2)c(C)c1	1.8	.	.	.	.	.	.	.
COc1ccccc1C#Cc1ccc2c(c1)O[C@@H](CN(C)Cc1ccncc1)[C@@H](C)CN([C@H](C)CO)S2(=O)=O	-5.4	-78.3	-0.6	98.0*	101.8*	104.0*	-7.6	-16.0
CC(C)CC#Cc1cnc2c(c1)C(=O)N([C@@H](C)CO)C[C@@H](C)[C@@H](CN(C)Cc1ccccn1)O2	0.0	4.9	2.3	18.4	.	.	.	.
Cc1ccc(S(=O)(=O)Nc2ccc3c(c2)C(=O)N([C@H](C)CO)C[C@H](C)[C@H](CN(C)CC2CCCCC2)OCCCC[C@H](C)O3)cc1	-0.3	-57.6	3.9	?	99.7*	93.7	7.9	102.3*
C[C@H](CO)N1C[C@H](C)[C@@H](CN(C)Cc2cccnc2)OCc2ccccc2-c2c(n(C)c3ccccc23)C1=O	.	-10.3	1.8	?	75.3	44.5	16.1	24.8
CCC(=O)N(C)C[C@@H]1Oc2cc(C#CCC3CCCC3)ccc2S(=O)(=O)N([C@@H](C)CO)C[C@H]1C	-0.1	-55.9	-5.6	128.8*	108.8*	77.0	8.9	104.1*
C[C@@H]1CN([C@@H](C)CO)S(=O)(=O)c2ccc(/C=C/c3ccccc3)cc2O[C@H]1CN(C)C(=O)c1ccccc1	0.6	-78.0	-1.2	126.6*	110.0*	73.6	55.4*	85.0*
Cc1ccccc1NC(=O)CSc1nc(N2CCCCC2)nc(N2CCCCC2)n1	0.5	.	.	.	.	.	.	.
C[C@H]1CN([C@@H](C)CO)S(=O)(=O)c2ccc(Br)cc2O[C@@H]1CN(C)Cc1ccncc1	-1.4	-22.6	0.0	99.1*	96.3*	54.6	6.2	9.0
Cc1cccc(-c2ccc([C@H]3[C@@H](CO)N4CCCCN(Cc5cccnc5)C[C@@H]34)cc2)c1	.	-9.1	0.4	120.5*	?	74.0	22.0	102.9*
C[C@H](CO)N1C[C@H](C)[C@H](CN(C)S(=O)(=O)c2ccc(Cl)cc2)Oc2ccc(NS(=O)(=O)c3ccc(F)cc3)cc2C1=O	0.0	-33.9	-1.6	?	98.3*	44.9	40.4*	?
C[C@H](CO)N1C[C@H](C)[C@H](CN(C)S(=O)(=O)c2cccs2)Oc2ccc(NC(=O)Nc3ccc(C(F)(F)F)cc3)cc2C1=O	.	3.5	-0.1	114.9*	103.1*	58.8	16.2	99.6*
OC[C@@H]1[C@@H](c2ccc(C#Cc3ccccc3F)cc2)[C@H]2CN(Cc3cncnc3)CCCCN12	.	-51.6	1.2	92.3	.	.	.	.
COCC(=O)N(C)C[C@@H]1Oc2cc(C#Cc3ccccc3)ccc2S(=O)(=O)N([C@@H](C)CO)C[C@H]1C	1.0	-74.6	-0.8	?	59.6	33.5	-6.0	21.5
COc1ccc2c3c(n(C)c2c1)[C@H](CO)N(C(=O)Nc1ccccc1F)CC31CCN(C(C)=O)CC1	.	-3.2	-0.1	.	.	.	.	.
COc1cccc(-c2ccccc2[C@@H]2[C@@H](CO)N(C(=O)Cc3ccccc3)[C@H]2C#N)c1	.	-17.0	-2.1	.	.	.	.	.
COc1ccc(CNC(=O)C[C@@H]2C[C@H]3c4cc(N(C)C)ccc4O[C@H]3[C@@H](CO)O2)cc1	-1.7	6.3	2.4	-17.8	.	.	.	.
COc1ccc(S(=O)(=O)N(C)C[C@H]2Oc3ccc(NC(=O)Nc4ccc(C(F)(F)F)cc4)cc3C(=O)N([C@@H](C)CO)C[C@H]2C)cc1	0.3	11.0	-4.0	?	99.4*	60.4	44.8*	80.9*
COc1ccc(-c2ccc3c(c2)O[C@H](CN(C)C(=O)c2ccccc2F)[C@@H](C)CN([C@H](C)CO)S3(=O)=O)cc1	-2.3	-59.3	-2.3	107.8*	101.8*	47.9	5.6	36.0*
C[C@H](CO)N1C[C@H](C)[C@H](CN(C)S(=O)(=O)c2ccc(C#N)cc2)Oc2ncc(-c3cc4ccccc4o3)cc2C1=O	0.3	-17.8	-2.2	59.7	.	.	.	.
C[C@@H]1CN([C@H](C)CO)S(=O)(=O)c2ccc(-c3cccc(C#N)c3)cc2O[C@H]1CN(C)C	0.4	-18.3	7.7	110.4*	87.3	27.8	25.2	36.5*
COc1cccc(CN2CCCCN3[C@H](C2)[C@@H](c2ccc(C#Cc4cccnc4)cc2)[C@@H]3CO)c1	.	-71.2	-0.5	116.8*	94.3	102.2*	25.9	103.8*
N#C[C@H]1[C@@H](c2ccc(C3=CCCCC3)cc2)[C@H](CO)N1C(=O)c1cccc(F)c1	.	-5.8	-1.1	94.0	.	.	.	.
COCC#Cc1ccc2c(c1)O[C@@H](CN(C)C(=O)NC(C)C)[C@@H](C)CN([C@H](C)CO)S2(=O)=O	-0.8	.	0.7	18.6	.	.	.	.
CCCN1C[C@@H](C)[C@@H](OC)CN(C)C(=O)c2cc(NS(=O)(=O)c3cn(C)cn3)ccc2OC[C@@H]1C	-0.1	21.2	-1.0	-48.5	.	.	.	.
SMILES	IDH1 R132H inh	Pf Dd2 inh	GASC1 inh	T cruzi growth-1	T cruzi growth-2	T cruzi growth-3	3T3 cytotox	3T3 cytotox 2
CCCN(C)C[C@@H]1Oc2cc(-c3ccccc3)ccc2S(=O)(=O)N([C@@H](C)CO)C[C@@H]1C	-0.3	-55.0	0.5	50.4	.	.	.	.
CC(=O)N(C)C[C@@H]1Oc2cc(C#Cc3ccccn3)ccc2S(=O)(=O)N([C@@H](C)CO)C[C@H]1C	-5.1	15.9	4.0	101.8*	91.1	80.8	-7.6	19.4
O=C(c1cccc(F)c1)N1CCCCN2[C@H](CO)[C@H](c3ccc(C#CC4(O)CCCC4)cc3)[C@@H]2C1	.	3.5	-0.5	?	108.8*	75.6	25.2	10.7
COCC#Cc1ccc([C@@H]2[C@@H](CO)N3CCCCN(C(=O)CN(C)C)C[C@@H]23)cc1	.	21.3	-0.7	98.8*	5.6	-13.0	-8.5	-11.5
C[C@H]1CCCCO[C@@H](CN(C)C(=O)Nc2ccc(F)cc2)[C@@H](C)CN([C@@H](C)CO)C(=O)c2cc(NC(=O)C3CCCCC3)ccc2O1	-2.7	-63.5	-3.1	72.2	.	.	.	.
O=C(c1cccc(F)c1)N1CCCCN2[C@@H](CO)[C@@H](c3ccc(-c4ccc(F)cc4)cc3)[C@@H]2C1	.	-21.1	.	67.3	.	.	.	.
